Compound activity as filed in PubChem BioAssay.
Hits are enriched below; roughly 2.9% of the tested compounds scored in any of these assays.
CHO-K1 Ca antag: counter-screen for M1 antagonists: effect in parental CHO-K1 cells; ATP-induced calcium, Fluo-8 fluorescence; AID 602250; inhibition, % at 3 µM; 360,000 compounds, 0.6% hits;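 active = inhibition above a per-plate cutoff, the plate's mean sample inhibition plus 3 SD, cut at about 24% in these data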;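 note: 0% = DMSO plus EC80 ATP and 100% = DMSO alone without ATP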
CHO-K1 Ca ag: nonselective activator or artifact in parental CHO-K1 cells; AID 602248; Fluo-8 calcium fluorescence; scaled to maximal ATP response, vehicle zero; 360,000 compounds, 0.48% hits; activation, % at 3 µM; in the data active = activation above about 15%;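 note: untransfected CHO-K1 host cells lacking M1 receptor as counterscreen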
OX1R antag-1: blocks the human orexin 1 receptor; O43613; OX1R-expressing cells, FRET antagonist read-out; inhibition, % at 6.6 µM; 330,000 compounds, 1.8% hits; AID 485270; in the data active = inhibition mostly above about 38%, no sharp cut-off; inactive = mostly below about 40%;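 note: 0% = agonist challenge alone and 100% = reference antagonist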
Target sequence (O43613 whole entry, looked up): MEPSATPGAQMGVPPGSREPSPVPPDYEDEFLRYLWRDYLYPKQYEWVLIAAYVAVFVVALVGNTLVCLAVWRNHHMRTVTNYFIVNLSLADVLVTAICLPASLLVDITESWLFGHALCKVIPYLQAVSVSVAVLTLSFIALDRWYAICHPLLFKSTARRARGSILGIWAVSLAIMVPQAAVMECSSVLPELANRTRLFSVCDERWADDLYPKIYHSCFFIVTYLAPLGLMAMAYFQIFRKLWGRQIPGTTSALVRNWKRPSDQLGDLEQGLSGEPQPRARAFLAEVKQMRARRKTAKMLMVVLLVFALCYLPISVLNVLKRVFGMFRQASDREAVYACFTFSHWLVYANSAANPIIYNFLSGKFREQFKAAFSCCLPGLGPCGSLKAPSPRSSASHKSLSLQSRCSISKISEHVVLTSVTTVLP
OX1R antag-2: antagonists of human orexin 1 receptor | O43613 | CHO/OX1R cells, Fluo-8 calcium fluorescence, orexin A | inhibition, % at 5 µM | 330,000 compounds, 0.43% hits;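 active = inhibition above its plate's threshold, mean inhibition of all tested compounds on the plate plus 3 SD, cut at about 37% in these data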;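 note: 0% = orexin A challenge wells and 100% = SB-334867-A antagonist wells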
CHO-K1 Ca PAM: counter-screen for M1 PAMs: effect in parental CHO-K1 cells | ATP EC20, Fluo-8 calcium fluorescence; 0% at ATP EC20, 100% at ATP max | activation, % at 3 µM | 360,000 compounds, 0.02% hits | AID 602247;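 active = activation above the run cutoff, the mean activation of all test compounds plus 3 SD, cut at about 40% in these data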;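 note: peak over basal fluorescence ratio in a 140 s read after ATP addition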
CHO parental Ca: counter-screen: ATP calcium response change in parental CHO cells; parental CHO-K1, ATP-induced calcium, Fluo-8 fluorescence; inhibition, % at 5.6 µM; 330,000 compounds, 0.63% hits; AID 463079;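 active = inhibition above that plate's mean sample inhibition plus 3 SD, cut at about 26% in these data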;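 note: 0% = ATP-challenged DMSO wells and 100% = DMSO wells without ATP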
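material = parental CHO cells | also added = ATP as calcium-mobilizing challenge | dosing = single point at 5.6 µM | detection = intracellular calcium via Fluo-8 no-wash fluorescent dye | read-out = % inhibition | benchmarks = low control ATP plus DMSO, high control DMSO only | repeats = one well per compound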
OX1R HTRF confirm: confirmation of human orexin 1 receptor antagonists, HTRF format; shares compounds with OX1R antag-1; OX1R-expressing cells, HTRF antagonist assay; inhibition, % at 6.6 µM; 1,800 compounds, 49% hits; in the data active = inhibition above about 55%;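 note: CHO cells expressing OX1R stimulated with orexin A at about EC80; 0% = agonist challenge alone and 100% = reference antagonist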
CHO-K1 HTRF: counter-screen: parental CHO-K1 HTRF response; shares compounds with OX1R antag-1; parental CHO-K1 cells, HTRF counterscreen; inhibition, % at 6.6 µM; 1,800 compounds, 48% hits; in the data active = inhibition above about 17%;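 note: 0% = agonist challenge with vehicle and 100% = vehicle alone without agonist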
* marks the source's active call; other numbers are inactive results; nt = no result given.

SMILES	CHO-K1 Ca antag	CHO-K1 Ca ag	OX1R antag-1	OX1R antag-2	CHO-K1 Ca PAM	CHO parental Ca	OX1R HTRF confirm	CHO-K1 HTRF
Cc1c(CCOC(=O)c2cc([N+](=O)[O-])cc([N+](=O)[O-])c2)sc[n+]1CCCCS(=O)(=O)[O-]	-13	1	174*	-4	8	-2	72*	85*
Cc1nc2cc(Nc3ccncc3)ccc2s1	-25	2	-3	-13	29	-13	nt	nt
CCN(CCCNC(=O)CNC(=O)c1nn(-c2ccc(OC)c(OC)c2)c(=O)c2ccccc12)c1ccccc1	-5	6	35	-22	-13	-17	nt	nt
CC1CCN(C(=O)COC(=O)c2ccc(Br)o2)CC1	-11	1	13	4	19	-8	nt	nt
O=C(O)c1ccc(Nc2ncc([N+](=O)[O-])cc2[N+](=O)[O-])cc1	10	3	93*	-2	5	-8	68*	107*
CC(C)(C)OC(=O)NCCCC1=CC2=CC(=O)C(C)(O)C(=O)C2=CO1 (stereo not drawn)	nt	nt	18	2	nt	-24	nt	nt
CCN(CC(=O)NC1CCS(=O)(=O)C1)S(=O)(=O)c1cc(C)ccc1C (stereo not drawn)	2	0	17	-4	18	-9	nt	nt
O=Nc1ccc(O)c2ncccc12	21	1	105*	0	-21	-7	45	39*
CN(C)C(=O)c1cc2cc([N+](=O)[O-])ccc2s1	-12	1	120*	-7	14	5	39	33*
CC(=O)c1cccc(NC(=O)c2ccc(C)c(S(=O)(=O)N3CCOCC3)c2)c1	-13	2	27	-12	-2	-15	nt	nt
CCOC(=O)CC1ON(C)C(=O)N1c1ccc([N+](=O)[O-])cc1 (stereo not drawn)	1	0	101*	-11	9	-3	26	17
COc1ccc2nc(SCC(=O)Nc3cc(OC)c(OC)cc3C(=O)O)c(C)cc2c1	-1	0	15	0	-8	-9	nt	nt
CCCc1nc2ccc(C)cn2c1Cc1cccc(Cl)c1	-7	4	nt	nt	9	nt	nt	nt
COc1ccccc1NS(=O)(=O)c1cc(C(=O)N2CCN(C/C=C/c3ccccc3)CC2)ccc1C	-7	6	33	-5	9	-16	nt	nt
CCOCCCNC(=O)CN1C(=O)/C(=C/c2ccccc2)Sc2ccccc21	-17	5	81*	12	26	-14	87*	9
Cn1cnnc1SCc1ccc(C(=O)N=Nc2c(O)n(C)c3ccccc23)cc1	-3	3	139*	-15	27	-19	54	62*
Cc1cc2c(ccc3c2no[n+]3[O-])nn1	-6	1	166*	-10	8	-6	51	76*
COC(=O)c1c(SCC(=O)Nc2ccc(C)c(C)c2)nc(=O)[nH]c1C	-7	1	9	-26	16	-12	nt	nt
COCCCn1c(=N)c(C(N)=S)cc2c(=O)n3cccc(C)c3nc21	-7	1	82*	-10	0	-28	39	49*
CCOc1ccc(OCCC(=O)N(CCCOC)c2c(N)n(Cc3ccccc3)c(=O)[nH]c2=O)cc1	5	1	13	-20	1	-3	nt	nt
Cc1ccccc1-c1nc(CS(=O)(=O)CC(=O)NCc2ccco2)c(C)o1	-12	2	22	17	12	-19	nt	nt
COc1cccc(/C=C2/SC(=S)N(CC(=O)NNC(=O)c3ccccc3OC)C2=O)c1	-16	0	86*	-7	-13	-6	96*	3
CC(/C=N/NC(=O)CNc1n[nH]c(=O)[nH]c1=O)c1ccccc1 (stereo not drawn)	-8	0	1	-9	18	-5	nt	nt
